Source: ChEMBL document CHEMBL1123096, “Alpha-adrenoreceptor reagents. 3. Synthesis of some 2-substituted 1,4-benzodioxans as selective presynaptic alpha 2-adrenoreceptor antagonists” (J Med Chem, 1985)

What was measured:
[1] = target: Adrenergic receptor alpha (Rattus norvegicus) (UniProt P15823+P23944+P43140+P22086+P19328+P22909); test: Selectivity as ratio […] against alpha-2 receptor to that of alpha-1 receptor.; type: protein assay
[2] = target: Adrenergic receptor alpha-1 (Rattus norvegicus) (UniProt P15823+P23944+P43140); test: post-synaptic antagonist activity towards alpha-1 adrenergic receptor was determined. Concentration giving a dose response to phenylephrine (idazoxan=1) was reported.; type: functional
Chain of Adrenergic receptor alpha-1 (Rattus norvegicus) (P15823 whole entry, looked up): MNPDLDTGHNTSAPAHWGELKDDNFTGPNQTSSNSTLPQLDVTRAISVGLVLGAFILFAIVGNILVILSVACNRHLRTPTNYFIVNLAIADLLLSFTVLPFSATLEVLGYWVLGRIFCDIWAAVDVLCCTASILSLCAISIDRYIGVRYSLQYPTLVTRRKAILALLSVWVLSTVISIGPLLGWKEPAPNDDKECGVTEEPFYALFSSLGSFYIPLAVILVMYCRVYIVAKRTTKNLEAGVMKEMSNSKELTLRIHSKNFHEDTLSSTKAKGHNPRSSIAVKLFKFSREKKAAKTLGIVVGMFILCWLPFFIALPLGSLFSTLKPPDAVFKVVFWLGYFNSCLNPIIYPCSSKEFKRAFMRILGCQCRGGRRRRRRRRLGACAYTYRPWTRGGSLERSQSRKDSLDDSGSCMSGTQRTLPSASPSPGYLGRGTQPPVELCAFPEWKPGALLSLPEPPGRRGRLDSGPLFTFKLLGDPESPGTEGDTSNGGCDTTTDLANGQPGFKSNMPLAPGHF
Chain of Adrenergic receptor alpha-1 (Rattus norvegicus) (P23944 whole entry, looked up): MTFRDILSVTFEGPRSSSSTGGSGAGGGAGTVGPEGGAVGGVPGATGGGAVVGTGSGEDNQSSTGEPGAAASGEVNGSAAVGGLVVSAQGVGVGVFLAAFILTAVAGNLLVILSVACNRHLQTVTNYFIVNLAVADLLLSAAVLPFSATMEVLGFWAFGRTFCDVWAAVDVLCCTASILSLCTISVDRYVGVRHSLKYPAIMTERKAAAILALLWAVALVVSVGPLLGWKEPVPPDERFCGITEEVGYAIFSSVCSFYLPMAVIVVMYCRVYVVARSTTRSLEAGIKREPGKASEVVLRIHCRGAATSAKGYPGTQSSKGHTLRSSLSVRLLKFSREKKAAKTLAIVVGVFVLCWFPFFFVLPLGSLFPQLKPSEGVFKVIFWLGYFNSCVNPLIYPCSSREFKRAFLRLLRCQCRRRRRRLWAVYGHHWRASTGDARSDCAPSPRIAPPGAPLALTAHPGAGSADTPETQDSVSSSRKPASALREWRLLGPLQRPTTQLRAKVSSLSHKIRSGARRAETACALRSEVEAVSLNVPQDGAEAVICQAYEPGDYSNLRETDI
Chain of Adrenergic receptor alpha-1 (Rattus norvegicus) (P43140 whole entry, looked up): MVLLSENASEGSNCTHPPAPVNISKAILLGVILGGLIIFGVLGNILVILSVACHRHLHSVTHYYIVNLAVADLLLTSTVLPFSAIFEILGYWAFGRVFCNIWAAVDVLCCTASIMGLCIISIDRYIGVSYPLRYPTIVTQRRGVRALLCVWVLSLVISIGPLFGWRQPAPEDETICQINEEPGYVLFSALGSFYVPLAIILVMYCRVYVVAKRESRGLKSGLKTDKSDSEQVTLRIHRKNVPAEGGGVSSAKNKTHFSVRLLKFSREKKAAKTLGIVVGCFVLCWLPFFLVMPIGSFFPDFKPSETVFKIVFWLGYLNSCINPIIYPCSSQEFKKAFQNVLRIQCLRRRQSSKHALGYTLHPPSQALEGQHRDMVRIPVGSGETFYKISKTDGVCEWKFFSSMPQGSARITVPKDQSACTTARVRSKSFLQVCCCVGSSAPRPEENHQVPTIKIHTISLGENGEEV
Summary of the method: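 Rat anococcygeus, postsynaptic α1 antagonism. At least five phenylephrine concentration–response curves were run alone, then at least four with the antagonist present.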

[3] = target: Adrenergic receptor alpha-2 (Rattus norvegicus) (UniProt P22086+P19328+P22909); test: Presynaptic antagonist activity towards alpha-2 adrenergic receptor.; type: functional
Chain of Adrenergic receptor alpha-2 (Rattus norvegicus) (P19328 whole entry, looked up): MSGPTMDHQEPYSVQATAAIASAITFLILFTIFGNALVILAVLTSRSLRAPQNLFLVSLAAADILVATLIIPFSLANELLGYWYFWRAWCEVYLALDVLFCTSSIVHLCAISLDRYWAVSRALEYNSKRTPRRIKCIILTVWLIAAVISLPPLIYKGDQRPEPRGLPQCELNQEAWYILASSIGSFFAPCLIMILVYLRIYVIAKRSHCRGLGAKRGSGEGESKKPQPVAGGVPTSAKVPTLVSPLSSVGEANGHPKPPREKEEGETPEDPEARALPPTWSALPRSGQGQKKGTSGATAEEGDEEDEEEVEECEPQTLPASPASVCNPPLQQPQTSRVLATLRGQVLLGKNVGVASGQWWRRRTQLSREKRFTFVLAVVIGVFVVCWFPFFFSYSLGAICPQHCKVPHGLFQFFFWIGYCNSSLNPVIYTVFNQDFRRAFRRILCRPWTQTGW
Chain of Adrenergic receptor alpha-2 (Rattus norvegicus) (P22086 whole entry, looked up): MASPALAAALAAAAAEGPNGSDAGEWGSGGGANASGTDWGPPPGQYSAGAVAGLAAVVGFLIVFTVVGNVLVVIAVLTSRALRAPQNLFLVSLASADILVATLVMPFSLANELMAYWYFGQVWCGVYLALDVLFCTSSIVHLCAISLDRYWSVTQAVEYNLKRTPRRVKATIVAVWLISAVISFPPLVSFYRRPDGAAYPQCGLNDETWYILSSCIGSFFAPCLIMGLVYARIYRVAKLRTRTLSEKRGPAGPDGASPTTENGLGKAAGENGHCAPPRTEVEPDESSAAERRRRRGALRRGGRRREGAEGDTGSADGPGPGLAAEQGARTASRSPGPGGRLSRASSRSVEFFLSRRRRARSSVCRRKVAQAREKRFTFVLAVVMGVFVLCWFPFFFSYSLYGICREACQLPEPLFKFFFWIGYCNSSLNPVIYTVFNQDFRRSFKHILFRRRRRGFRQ
Chain of Adrenergic receptor alpha-2 (Rattus norvegicus) (P22909 whole entry, looked up): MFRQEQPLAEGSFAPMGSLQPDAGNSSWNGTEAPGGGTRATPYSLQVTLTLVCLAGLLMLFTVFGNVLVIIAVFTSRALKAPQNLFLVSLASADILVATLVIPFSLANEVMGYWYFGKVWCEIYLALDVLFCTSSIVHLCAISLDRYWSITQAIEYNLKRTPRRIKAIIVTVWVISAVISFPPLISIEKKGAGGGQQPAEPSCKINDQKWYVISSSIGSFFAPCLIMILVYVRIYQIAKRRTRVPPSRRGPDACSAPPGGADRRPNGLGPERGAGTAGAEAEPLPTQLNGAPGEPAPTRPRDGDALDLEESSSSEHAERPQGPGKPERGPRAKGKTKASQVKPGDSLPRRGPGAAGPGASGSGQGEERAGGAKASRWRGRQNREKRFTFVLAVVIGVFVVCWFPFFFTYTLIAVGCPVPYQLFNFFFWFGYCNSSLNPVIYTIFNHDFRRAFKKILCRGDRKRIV
Summary of the method: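 Vas deferens from rat or mouse; the mouse tissue was in Mg-free Krebs at 30 °C under 0.5 g tension, stimulated at 0.1 Hz, 3 ms, 100–140 V, giving a twitch of about 100 mg. […] Standard curves were run before and after the test curve.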

| Ratio [1] | Postsynaptic antagonist [2] | potency relative to idazoxan [3] | SMILES |
| --- | --- | --- | --- |
| 1.6 | 0.026 | 0.04 | c1ccc(C2(C3=NCCN3)COc3ccccc3O2)cc1 (centres undefined) |
| 0.023 | 1 | 0.023 | c1ccc(OC2(C3=NCCN3)COc3ccccc3O2)cc1 (centres undefined) |
| 0.16 | 1 | 0.16 | c1ccc2c(c1)OCC(OC1CCCC1)(C1=NCCN1)O2 (centres undefined) |
| 0.85 | 1.1 | 0.9 | CCCCCCCC1(C2=NCCN2)COc2ccccc2O1 (centres undefined) |
| 0.2 | 1 | 0.2 | COCCOC1(C2=NCCN2)COc2ccccc2O1 (centres undefined) |
| 0.75 | 2.3 | 1.7 | COc1ccccc1COC1(C2=NCCN2)COc2ccccc2O1 (centres undefined) |
| 1.4 | 1 | 1.4 | OCCOC1(C2=NCCN2)COc2ccccc2O1 (centres undefined) |
| 0.17 | 2 | 0.34 | COc1ccc(OC2(C3=NCCN3)COc3ccccc3O2)cc1 (centres undefined) |
| 0.1 | 0.05 | 0.006 | COc1cc2c(cc1OC)OC(OC)(C1=NCCN1)CO2 (centres undefined) |
| – | < 0.006 | 0.024 | CC(C)C1(C2=NCCN2)COc2ccccc2O1 (centres undefined) |
| 0.36 | 1 | 0.36 | Clc1ccccc1COC1(C2=NCCN2)COc2ccccc2O1 (centres undefined) |
| 0.09 | 1 | 0.09 | COC1(C2=NC(C)CN2)COc2ccccc2O1 (centres undefined) |
| 1.2 | 0.6 | 0.72 | CCCCCOC1(C2=NCCN2)COc2ccccc2O1 (centres undefined) |
| 0.57 | 2.1 | 1.2 | C#CCOC1(C2=NCCN2)COc2ccccc2O1 (centres undefined) |
| 0.14 | 8.8 | 1 | c1ccc(CCOC2(C3=NCCN3)COc3ccccc3O2)cc1 (centres undefined) |
| 0.24 | 1 | 0.24 | OCCCCOC1(C2=NCCN2)COc2ccccc2O1 (centres undefined) |
| 0.68 | 2.2 | 1.5 | CCCCC1(C2=NCCN2)COc2ccccc2O1 (centres undefined) |
| 0.035 | 0.75 | 0.026 | C1=C(C2(C3=NCCN3)COc3ccccc3O2)CCCC1 (centres undefined) |
| 0.13 | 4.8 | 0.6 | COc1ccc(COC2(C3=NCCN3)COc3ccccc3O2)cc1 (centres undefined) |
| 1.75 | 0.2 | 0.35 | Cc1cccc(OC2(C3=NCCN3)COc3ccccc3O2)c1 (centres undefined) |
| 0.4 | 2.46 | 1 | Clc1ccc(COC2(C3=NCCN3)COc3ccccc3O2)cc1 (centres undefined) |
| 3.3 | 0.3 | 1 | C=CC1(C2=NCCN2)COc2ccccc2O1 (centres undefined) |

| SMILES | Ratio [1] | Postsynaptic antagonist [2] | potency relative to idazoxan [3] |
| --- | --- | --- | --- |
| C1=C(C2(C3=NCCN3)COc3ccccc3O2)CCC1 (centres undefined) | 1.7 | 0.09 | 0.15 |
| CC1Oc2ccccc2OC1C1=NCCN1 (centres undefined) | 0.087 | 0.023 | 0.002 |
| c1ccc2c(c1)OCC(C1=NCCN1)(C1CCCC1)O2 (centres undefined) | 0.04 | 0.4 | 0.015 |
